Experimental data reported in article PMC5360466 (Hepatology (Baltimore, Md.), 2017).
Entries after “also recorded” stand apart in the source; their conditions may differ.

Legend:
TUCH [1] = test: TUCH viral yield in mouse cholangiocytes; assay type: cell-based, rotavirus, simian strain; mouse cholangiocytes; conditions: mouse cholangiocytes pretreated with 1 mM peptide; Fig. 2B, 3C
Method in brief: (§1)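 Mouse or H69 cholangiocytes were pretreated with peptide in DMEM (1 mM, or varying concentrations) and infected at 4°C, then incubated 18 h at 37°C. Infectious yield was measured by focus forming assay: serial dilutions at 37°C for 14-16 h, acetone fixation, guinea pig anti-rotavirus IgG (1:1000), then FITC anti-guinea pig IgG (1:500), with foci counted by UV microscopy. DGEA and GHRP served as controls.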

Ro1845 [2] = test: Ro1845 binding assay in mouse cholangiocytes; assay type: cell-based, rotavirus, human strain; mouse cholangiocytes; conditions: mouse cholangiocytes pretreated with 1 mM peptide; Fig. 2A, 3B
Method in brief: (§2)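 Confluent mouse or H69 cholangiocytes were pretreated with peptide (1 mM, or varying concentrations). Cells, medium and virus were chilled to 4°C, then inoculated and held 1 h at 4°C. Cells were washed twice and freeze/thawed twice. Bound virus (cell fraction) and unbound virus (washes plus inoculum) were titred by focus forming assay, and attached virus was expressed as % of inoculum. DGEA and GHRP peptides served as controls. Data are mean ± standard error, ANOVA.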

RRV [3] = test: RRV binding; assay type: cell-based; conditions: for effect on RRV-cholangiocyte binding: peptides at varying concentrations, 4°C
Method in brief: as §2

Ro1845 [4] = test: Ro1845 viral yield in mouse cholangiocytes; assay type: cell-based, rotavirus, human strain; mouse cholangiocytes; conditions: mouse cholangiocytes pretreated with 1 mM peptide; Fig. 2B, 3C
Method in brief: as §1

RRV [5] = test: RRV binding in siRNA-transfected mouse cholangiocytes; assay type: cell-based, rhesus rotavirus; mouse cholangiocytes; conditions: 1 mM peptide, Fig. 8A
TUCH [6] = test: TUCH binding assay in mouse cholangiocytes; assay type: cell-based, rotavirus, simian strain; mouse cholangiocytes; conditions: mouse cholangiocytes pretreated with 1 mM peptide; Fig. 2A, 3B
Method in brief: as §2

RRV [7] = test: RRV replication; assay type: cell-based; conditions: for inhibition of RRV replication: mouse cholangiocytes pretreated with 1 mM peptide, Fig. 8D; for effect on RRV replication: mouse cholangiocytes pretreated with peptide, concentration not given, Fig. 4B
Method in brief: as §1

rotavirus = conditions: due to decreased viral entry; cited from earlier work
RRV [8] = conditions: negative control peptide; cited from earlier work
RRV [9] = test: Murine model of biliary atresia; assay type: in vivo, BALB/c mice; conditions: bile ducts harvested 12 days after infection with RRV and peptide treatment; Fig. 5C
TUCH [10] = test: TUCH binding assay in H69 cells; assay type: cell-based, rotavirus, simian strain; human cholangiocytes (H69); conditions: Fig. 6C
Method in brief: as §2

GRV [11] = test: GRV viral yield in H69 cells; assay type: cell-based, rotavirus, goat strain; human cholangiocytes (H69); conditions: Fig. 6D
Method in brief: as §1

GRV [12] = test: GRV binding assay in mouse cholangiocytes; assay type: cell-based, rotavirus, goat strain; mouse cholangiocytes; conditions: mouse cholangiocytes pretreated with 1 mM peptide; Fig. 2A
Method in brief: as §2

GRV [13] = test: GRV viral yield in mouse cholangiocytes; assay type: cell-based, rotavirus, goat strain; mouse cholangiocytes; conditions: mouse cholangiocytes pretreated with 1 mM peptide; Fig. 2B
Method in brief: as §1

RRV [14] = test: RRV replication in human cholangiocytes; assay type: cell-based, rhesus rotavirus; human cholangiocytes (H69)
Method in brief: as §1

RRV [15] = test: RRV binding assay in human cholangiocytes; assay type: cell-based, rhesus rotavirus; human cholangiocytes (H69)
Method in brief: as §2

Ro1845 [16] = test: Ro1845 viral yield in H69 cells; assay type: cell-based, rotavirus, human strain; human cholangiocytes (H69); conditions: Fig. 6D
Method in brief: as §1

TUCH [17] = test: TUCH viral yield in H69 cells; assay type: cell-based, rotavirus, simian strain; human cholangiocytes (H69); conditions: Fig. 6D
Method in brief: as §1

GRV [18] = test: GRV binding assay in H69 cells; assay type: cell-based, rotavirus, goat strain; human cholangiocytes (H69); conditions: Fig. 6C
Method in brief: as §2

Ro1845 [19] = test: Ro1845 binding assay in H69 cells; assay type: cell-based, rotavirus, human strain; human cholangiocytes (H69); conditions: Fig. 6C
Method in brief: as §2

[20] = mouse cholangiocytes pretreated with 1 mM peptide, versus serum-free media, Fig. 3B, 4C, 8C
[21] = mouse cholangiocytes pretreated with peptide, concentration not given, Fig. 4A

## DGEA [reference compound]
TUCH [1]
  effect on TUCH replication / viral yield: significantly inhibited
Ro1845 [2]
  effect on Ro1845 binding: significantly inhibited
RRV [3]; [20]
  effect on RRV binding: significantly inhibited
RRV [3]; mouse cholangiocytes, concentration not given, Fig. 1B
  RRV binding, percent of control (positive control): 61.40%
Ro1845 [4]
  effect on Ro1845 replication / viral yield: significantly inhibited
RRV [5]
  peptide blocking of RRV binding in negative control siRNA cholangiocytes: remained sensitive to DGEA blocking
TUCH [6]
  effect on TUCH binding: significantly inhibited

## FSGIKSTIDAAKSMATNVMKKFKK [reference compound]
RRV [3]; [20]
  effect on RRV binding: no effect
RRV [7]
  inhibition of RRV replication: 42.43%
rotavirus
  viral replication in MA104 cells treated with peptide: reduced viral replication

## GHRP
RRV [8]
  ability to inhibit RRV binding: no ability to inhibit RRV binding

## ISRLY
RRV [3]; [20]
  effect on RRV binding: maintained the ability to inhibit

## KTKIDRSTQISPNTLPD [reference compound]
RRV [3]; [20]
  effect on RRV binding: no effect
RRV [7]
  inhibition of RRV replication: 54.50%
rotavirus
  viral replication in MA104 cells treated with peptide: reduced viral replication

## MRTRVSGLY
TUCH [1]
  effect on TUCH replication / viral yield: no effect
Ro1845 [2]
  effect on Ro1845 binding: no effect
RRV [3]; [20]
  effect on RRV binding: no effect
Ro1845 [4]
  effect on Ro1845 replication / viral yield: no effect
TUCH [6]
  effect on TUCH binding: no effect

## MRTRVSRLY
RRV [3]; [21]
  effect on RRV binding: significantly inhibiting
RRV [7]
  effect on RRV replication: significantly inhibiting

## PTAAGV
RRV [3]; mouse cholangiocytes, Fig. 1B
  effect on RRV-cholangiocyte binding: did not interfere

## SSASAW
RRV [9]
  histology of extrahepatic bile ducts (hematoxylin and eosin): complete obstruction of their bile ducts
RRV [3]; mouse cholangiocytes, Fig. 1B
  effect on RRV-cholangiocyte binding: did not interfere

## TRTRVSRLY
TUCH [10]
  effect on TUCH binding to H69 cells: no effects
RRV [9]
  histology of extrahepatic bile ducts (hematoxylin and eosin): mild inflammation with a patent lumen
TUCH [1]
  effect on TUCH replication / viral yield: no reduction in viral yield; also recorded: no effect
GRV [11]
  effect on GRV viral yield in H69 cells: reduced viral yields
GRV [12]
  inhibition of GRV binding compared with control: 41.27%
GRV [13]
  reduction of GRV viral yield, of control: 35.51%
RRV [14]; H69 cells, 1 mM peptide, Fig. 6B
  RRV replication within human cholangiocytes, of control: 57.9%
RRV [14]; strain comparison, Fig. 6D
  effect on RRV viral yield in H69 cells: reduced viral yields
Ro1845 [2]
  effect on Ro1845 binding: no effect
RRV [3]; [20]
  effect on RRV binding: significantly reduced
RRV [3]; mouse cholangiocytes pretreated with 1 mM peptide, Fig. 2A
  inhibition of RRV binding compared with control: 45.13%
RRV [3]; [21]
  effect on RRV binding: significantly inhibiting
Ro1845 [4]
  effect on Ro1845 replication / viral yield: no reduction in viral yield; also recorded: no effect
RRV [15]; H69 cells, 1 mM peptide, Fig. 6A
  RRV binding to human cholangiocytes, of control: 65.9%
RRV [15]; strain comparison, Fig. 6C
  effect on RRV binding to H69 cells: able to block
Ro1845 [16]
  effect on Ro1845 viral yield in H69 cells: no decrease in yield
TUCH [17]
  effect on TUCH viral yield in H69 cells: no decrease in yield
GRV [18]
  effect on GRV binding to H69 cells: able to block
RRV [7]
  inhibition of RRV replication: 44.53%
  effect on RRV replication: significantly inhibiting
Ro1845 [19]
  effect on Ro1845 binding to H69 cells: no effects
TUCH [6]
  effect on TUCH binding: no effect

## VRTRISGLY
TUCH [1]
  effect on TUCH replication / viral yield: no effect
Ro1845 [2]
  effect on Ro1845 binding: no effect
RRV [3]; [20]
  effect on RRV binding: no effect
Ro1845 [4]
  effect on Ro1845 replication / viral yield: no effect
TUCH [6]
  effect on TUCH binding: no effect

## VSGLY
RRV [3]; [20]
  effect on RRV binding: unable to exhibit such inhibition

## VSRAY
RRV [3]; [20]
  effect on RRV binding: unable to exhibit such inhibition

## VSRLA
RRV [3]; [20]
  effect on RRV binding: maintained the ability to inhibit

## VSRLY
RRV [3]; [20]
  effect on RRV binding: maintained the ability to inhibit

## VVRLY
RRV [3]; [20]
  effect on RRV binding: unable to exhibit such inhibition
